According to ChEMBL document CHEMBL1127829, “Nonpeptide peptidomimetic antagonists of the neuropeptide Y receptor: benextramine analogs with selectivity for the peripheral Y2 receptor” (J Med Chem, 1994):

Assays:
Rattus norvegicus = organism: Rattus norvegicus; experiment: Relative potency in displacing 1 nM [3H]NPY from benextramine-sensitive rat brain NPYsites
[1] = Percentage of maximum displacement of 1.0 nM [3H]NPY from rat brain membranes homogenates using 1.0 uM NPY to determine specific binding; type: cell membranes; conditions: Membrane
How it was run: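 Rat brain membranes (1.2–1.6 mg protein/mL) were incubated with 1.0 nM [3H]NPY and 10⁻³–10⁻⁷ M compound in duplicate. Buffer was pH 7.4 Krebs–Ringer bicarbonate/phosphate with BSA and bacitracin, at 25 °C for 90 min. Nonspecific binding was defined with 1.0 μM NPY, and results were filtered and counted by scintillation. The value is the maximal percentage of specific [3H]NPY binding displaced, from at least triplicate experiments.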

[2] = Concentration producing half maximal displacement of [3H]NPY specific binding from benextramine sensitive NPY binding sites in rat brain membranes; type: cell membranes
How it was run: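 Membranes from male Sprague–Dawley rat brain (250–300 g), 1.2–1.6 mg protein/mL, were incubated with 1.0 nM [3H]NPY and 10–12 concentrations (10⁻³–10⁻⁷ M) of compound. Incubation was in duplicate in Krebs–Ringer bicarbonate with 50 mM phosphate, 0.1% BSA and 0.05% bacitracin (pH 7.4), at 25 °C for 90 min. Nonspecific binding was set with 1 μM NPY. Bound ligand was collected on PEI-treated GF/A filters and counted by scintillation. Runs were done at least in triplicate, and averaged data were fit to a two-site competitive isotherm.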

| SMILES | maximal displacement of specific binding [1] [%] | IC50 [2] [µM] | Relative potency (Rattus norvegicus) |
| --- | --- | --- | --- |
| c1ccc2cc(CNCCCCCCNCCCCCCNCCCCCCNCc3ccc4ccccc4c3)ccc2c1 | 75 | 48.3 | 1 |
| N=C(N)N(CCCCCCNCC12C[C@H]3C[C@@H](C1)C[C@@H](C2)C3)CCSSCCN(CCCCCCNCC12C[C@H]3C[C@@H](C1)C[C@@H](C2)C3)C(=N)N | 68 | 15 | 3.8 |
| N=C(N)N(CCCCCCNCc1ccc2ccccc2c1)CCCCCCN(CCCCCCNCc1ccc2ccccc2c1)C(=N)N | 72 | 18.4 | 2.6 |

The remaining compounds from weak to strong by IC50 [2], led by results:

| maximal displacement of specific binding [1] [%] | IC50 [2] [µM] | SMILES | Relative potency (Rattus norvegicus) |
| --- | --- | --- | --- |
| 65 | 57.6 | COc1ccccc1CNCCCCCCNCCSSCCNCCCCCCNCc1ccccc1OC [BENEXTRAMINE] | 1 |
| 68 | 31.3 | c1ccc2cc(CNCCCCCCNCCSSCCNCCCCCCNCc3ccc4ccccc4c3)ccc2c1 | 1.8 |
| 76 | 14.8 | N=C(N)N(CCCCCCNCc1ccc2ccccc2c1)CCSSCCN(CCCCCCNCc1ccc2ccccc2c1)C(=N)N | 3.9 |
